4 compounds from ChEMBL document CHEMBL1121486, “Synthesis of nitrosourea derivatives of pyridine and piperidine as potential anticancer agents” (1980) can be followed below.

Several values for one entry are separate records, joined by “and”; a condition that tells them apart may be missing. Equal values may be shown once.

Experiment [1] concerns L1210. The experiment can be described thus: Compound tested for activity against mouse leukemia L1210 tumor (Intraperitoneally implanted) after single ip injection on day 1 at optimal dose of 100 mg/kg (Dose range 400-12.5). The class given is functional. As to conditions: route intraperitoneal. The method, boiled down: (§1)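 L1210 leukaemia implanted intraperitoneally in mice. Compound given over a dose range (mg/kg); optimum dose selected. Survivors for toxicity recorded day 5 post-injection. Measures: T – C body weight difference (g), % T/C, and cures, defined as 30-day survivors.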

Experiment [2] relates to L1210. Kind of experiment: The effect of compound on mouse leukemia L1210 tumor (Intraperitoneally implanted)after single dose injected intraperitoneally on day 1 […] at OD of 100 mg/kg. As to conditions: route intraperitoneal. The class given is functional.
The test system of experiment [3] is L1210. Kind of experiment: Compound tested for toxicity against mouse leukemia L1210 tumor (Intraperitoneally implanted) after single ip injection on day 1 at optimal dose (OD) of 12.5 mg/kg on the 5th day after the injection of the compound; (5/5). As to conditions: route intraperitoneal.
Experiment [4] relates to L1210. The experiment can be described thus: Effect of compound on mouse leukemia L1210 tumor (Intraperitoneally implanted) after single dose injected intraperitoneally on day 1 recorded as animal weight difference of the treated and the control (T-C) at OD of 100 mg/kg. The class given is functional. As to conditions: route intraperitoneal. The method, boiled down: as §1

In experiment [5] the test system is Mus musculus. The experiment can be described thus: Compound tested for the effect on total white blood cell count and reported as percentage change from control on day 3 at 40.25 mg/kg (ip). The class given is functional. The method, boiled down:
(§2)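 Total white blood cell count in mice. Treatment was intraperitoneal at the listed mg/kg doses, 10 mice per group. Counts were taken on days 3, 5 and 7 and expressed as % change from control, with the control being each group's predose value. Significance was taken at p ≤ 0.05.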

Experiment [6] concerns Mus musculus. Kind of experiment: Compound tested for the effect on total white blood cell count and reported as percentage change from control on day 3 at 90.5 mg/kg (ip). The class given is functional. The method, boiled down:
as §2

The test system of experiment [7] is Mus musculus. Kind of experiment: Compound tested for the effect on total white blood cell count and reported as percentage change from control on day 3 at 22.63 mg/kg (ip). The class given is functional. The method, boiled down:
as §2

The subject of experiment [8] is Mus musculus. The experiment can be described thus: Compound tested for the effect on total white blood cell count and reported as percentage change from control on day 5 at 22.63 mg/kg (ip). It is filed as functional. An outline of the steps:
as §2

In experiment [9] the test system is Mus musculus. Kind of experiment: Compound tested for the effect on total white blood cell count and reported as percentage change from control on day 5 at 90.5 mg/kg (ip). It is filed as functional. An outline of the steps:
as §2

In experiment [10] the test system is Mus musculus. Kind of experiment: Compound tested for the effect on total white blood cell count and reported as percentage change from control on day 3 at 11.31 mg/kg (ip). The class given is functional. An outline of the steps: as §2
The subject of experiment [11] is Mus musculus. Kind of experiment: Compound tested for the effect on total white blood cell count and reported as percentage change from control on day 7 at 40.25 mg/kg (ip). It is filed as functional. An outline of the steps:
as §2

The subject of experiment [12] is Lewis lung carcinoma cell line. Kind of experiment: Effect of compound on Lewis Lung carcinoma after single dose injected intraperitoneally on day 1 recorded as animal weight difference of the treated and the control (T-C) at OD of 64 mg/kg. It is filed as functional, Mus musculus. The note with it: route intraperitoneal.
For experiment [13], the system named is Mus musculus. Kind of experiment: Compound tested for the effect on total white blood cell count and reported as percentage change from control on day 5 at 40.25 mg/kg (ip). The class given is functional. An outline of the steps: as §2
Experiment [14] relates to Lewis lung carcinoma cell line. Kind of experiment: Effect of compound on Lewis Lung carcinoma after single ip injection on day 1 recorded as animal weight difference of the treated and the control (T-C) at OD of 64-2 mg/kg. It is filed as functional, Mus musculus.
The subject of experiment [15] is Lewis lung carcinoma cell line. Kind of experiment: Effect of compound on Lewis Lung carcinoma after single dose injected intraperitoneally on day 1 recorded as percentage of cured animals at OD of 64 mg/kg. The note with it: Mus musculus, route intraperitoneal.
The subject of experiment [16] is L1210. Kind of experiment: Compound tested for activity against mouse leukemia L1210 tumor (Intraperitoneally implanted) after single ip injection on day 1 at optimal dose of 100 mg/kg (Dose range 256-16). It is filed as functional. As to conditions: route intraperitoneal. The method, boiled down:
as §1

Experiment [17] concerns L1210. Kind of experiment: Compound tested for toxicity against mouse leukemia L1210 tumor (Intraperitoneally implanted) after single ip injection on day 1 at optimal dose (OD) of 100 mg/kg on the 5th day after the injection of the compound; (6/6). The class given is functional. As to conditions: route intraperitoneal.
Experiment [18] relates to L1210. The experiment can be described thus: Compound tested for activity against mouse leukemia L1210 tumor (Intraperitoneally implanted) after single ip injection on day 1 at optimal dose of 100 mg/kg (Dose range 100-6.25). As to conditions: route intraperitoneal. It is filed as functional. An outline of the steps: as §1
The subject of experiment [19] is Mus musculus. Kind of experiment: Compound tested for the effect on total white blood cell count and reported as percentage change from control on day 3 at 8.38 mg/kg (ip). The class given is functional. An outline of the steps:
as §2

For experiment [20], the system named is Mus musculus. Kind of experiment: Compound tested for the effect on total white blood cell count and reported as percentage change from control on day 5 at 18.75 mg/kg (ip). The class given is functional. The method, boiled down:
as §2

In experiment [21] the test system is Mus musculus. Kind of experiment: Compound tested for the effect on total white blood cell count and reported as percentage change from control on day 3 at 75 mg/kg (ip). It is filed as functional. The method, boiled down: as §2
Experiment [22] concerns Mus musculus. The experiment can be described thus: Compound tested for the effect on total white blood cell count and reported as percentage change from control on day 7 at 75 mg/kg (ip). The class given is functional. An outline of the steps: as §2
In experiment [23] the test system is Mus musculus. The experiment can be described thus: Compound tested for the effect on total white blood cell count and reported as percentage change from control on day 3 at 18.75 mg/kg (ip). It is filed as functional. The method, boiled down: as §2
The subject of experiment [24] is Mus musculus. The experiment can be described thus: Compound tested for the effect on total white blood cell count and reported as percentage change from control on day 7 at 8.38 mg/kg (ip). The class given is functional. An outline of the steps:
as §2

In experiment [25] the test system is Mus musculus. Kind of experiment: Compound tested for the effect on total white blood cell count and reported as percentage change from control on day 7 at 18.75 mg/kg (ip). It is filed as functional. An outline of the steps: as §2
The test system of experiment [26] is Mus musculus. Kind of experiment: Compound tested for the effect on total white blood cell count and reported as percentage change from control on day 7 at 37.5 mg/kg (ip). The class given is functional. An outline of the steps:
as §2

The subject of experiment [27] is 3EM 37. The experiment can be described thus: Compound tested for toxicity against 3EM 37 mouse ependymoblastoma after single ip injection on day 1 at optimal dose (OD) of 100 mg/kg on the 5th day after the injection of the compound; (10/10). As to conditions: route intraperitoneal.
The test system of experiment [28] is 3EM 37 ependymoblastoma (Mus musculus). Kind of experiment: Compound tested for activity against 3EM 37 mouse ependymoblastoma after single ip injection on day 1 at optimal dose of 100 mg/kg (Dose range 200-12.5). The note with it: route intraperitoneal.
Experiment [29] relates to L1210. The experiment can be described thus: The effect of compound on mouse leukemia L1210 tumor (Intracerebrally implanted) after single dose injected intraperitoneally on day 1 […] at OD of 100 mg/kg. It is filed as functional. The note with it: route intraperitoneal.
In experiment [30] the test system is Mus musculus. The experiment can be described thus: Compound tested for the effect on total white blood cell count and reported as percentage change from control on day 5 at 37.5 mg/kg (ip). The class given is functional. An outline of the steps: as §2
The test system of experiment [31] is L1210. The experiment can be described thus: Compound tested for toxicity against mouse leukemia L1210 tumor (Intracerebrally implanted) after single ip injection on day 1 at optimal dose (OD) of 100 mg/kg on the 5th day after the injection of the compound; (6/6). The class given is functional. As to conditions: route intraperitoneal.
The test system of experiment [32] is L1210. The experiment can be described thus: Compound tested for activity against mouse leukemia L1210 tumor (Intracerebrally implanted) after single ip injection on day 1 at optimal dose of 100 mg/kg (Dose range 200-12.5). As to conditions: route intraperitoneal. It is filed as functional.
The subject of experiment [33] is 3EM 37. Kind of experiment: Effect of compound on 3EM 37 mouse ependymoblastoma after single ip injection on day 1 recorded as percentage of cured animals at OD of 100 mg/kg. The note with it: route intraperitoneal. The class given is functional.
The test system of experiment [34] is Mus musculus. Kind of experiment: Compound tested for the effect on total white blood cell count and reported as percentage change from control on day 3 at 37.5 mg/kg (ip). The class given is functional. An outline of the steps:
as §2

Experiment [35] concerns Mus musculus. Kind of experiment: Compound tested for the effect on total white blood cell count and reported as percentage change from control on day 5 at 8.38 mg/kg (ip). It is filed as functional. An outline of the steps: as §2
The subject of experiment [36] is Mus musculus. Kind of experiment: Compound tested for the effect on total white blood cell count and reported as percentage change from control on day 5 at 75 mg/kg (ip). The class given is functional. The method, boiled down:
as §2

What is called T/C is the ratio of treated to control.

As to `O=C(O)/C=C\C(=O)O.O=NN(CCCl)C(=O)Nc1cccnc1`, in the experiment with L1210 [1], the Optimal dose turned out to be 12.5 mg/kg. The compound further gave a T/C with L1210 [2] of 126%. Besides, the Survival in the experiment on L1210 [3] is on record as 5. The same compound yielded a T-C in the experiment with L1210 [4] of -7 g.

Regarding `O=NN(CCCl)C(=O)NCCCl` [CARMUSTINE], the Change was -46% with Mus musculus [5]; -68% with Mus musculus [6]; -33% in the experiment on Mus musculus [7]; -28% and -42% with Mus musculus [8]; -48% in the experiment on Mus musculus [9]; -47% in the experiment with Mus musculus [10]. Also, the Change with Mus musculus [11] was -41%; in the experiment with Mus musculus [13] it was -22%. For the same compound, the T-C in experiment [12] is on record as -3.5 g. In addition, the Optimal dose in experiment [14] stood at 32 mg/kg. In addition, the T/C in experiment [15] is given as over 353%.

`CCCCN1CCC(NC(=O)N(CCCl)N=O)CC1.O=C(O)/C=C\C(=O)O` gave an Optimal dose in the experiment on L1210 [16] of 64 mg/kg. This compound also gave a T/C in the experiment on L1210 [2] of 197%. The same compound had a Survival in the experiment on L1210 [17] of 6. The compound also yielded a T-C with L1210 [4] of -3.9 g.

For `O=C(O)/C=C\C(=O)O.O=NN(CCCl)C(=O)NC1CCCN(Cc2ccccc2)C1` (centres undefined), the Optimal dose in the experiment on L1210 [18] was determined as 100 mg/kg; in experiment [28], 100 mg/kg; with L1210 [32], 100 mg/kg; in experiment [14] it was 64 mg/kg. In addition, the Change is recorded as -19% with Mus musculus [19]; -5% in the experiment on Mus musculus [20]; -63% in the experiment with Mus musculus [21]; 11% in the experiment on Mus musculus [22]; -26% in the experiment with Mus musculus [23]; 23% in the experiment with Mus musculus [24]. The Change with Mus musculus [25] is recorded as 40%; in the experiment with Mus musculus [26] it was 60%; in the experiment on Mus musculus [30], 16%; in the experiment with Mus musculus [34], -20%; in the experiment with Mus musculus [35], 15%; in the experiment on Mus musculus [36] it was -45%. For the same compound, the Survival in the experiment with 3EM 37 [27] is 10; with L1210 [17], 6; with L1210 [31] it was 6. Besides, the T/C in the experiment with L1210 [29] turned out to be 192%; in the experiment with L1210 [2], 340%; in the experiment on 3EM 37 [33], 223%; in experiment [15], 259%. Moreover, the T-C in experiment [12] was -3.7 g; in the experiment with L1210 [4] it was -5 g.
